Experimental data as given in article PMC8724840 (Biomolecules & Therapeutics, 2021).
pEC50: −log10 of the molar value. Where two headings read alike, the source gives them in different places.

Assays:
GPR41 = molecular target: T1, GPR41 (Homo sapiens, UniProt O14843); test: cAMP assay in GPR41-expressing HEK293 cells; assay type: cell-based
T1 sequence (O14843 1-346): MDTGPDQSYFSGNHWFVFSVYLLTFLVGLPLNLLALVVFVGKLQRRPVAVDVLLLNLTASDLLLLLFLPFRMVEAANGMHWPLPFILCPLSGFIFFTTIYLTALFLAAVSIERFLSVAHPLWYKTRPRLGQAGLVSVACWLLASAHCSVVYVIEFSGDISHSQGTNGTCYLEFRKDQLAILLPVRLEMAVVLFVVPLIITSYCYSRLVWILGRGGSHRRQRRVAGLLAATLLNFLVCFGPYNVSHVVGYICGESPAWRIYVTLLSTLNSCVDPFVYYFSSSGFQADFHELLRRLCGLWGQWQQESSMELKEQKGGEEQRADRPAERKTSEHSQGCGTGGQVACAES

human GPR43 [1] = molecular target: T2, human GPR43 (Homo sapiens, UniProt O15552); test: GloSensor cAMP assay in HEK293-hGPR43 cells; assay type: cell-based
T2 sequence (O15552 1-330): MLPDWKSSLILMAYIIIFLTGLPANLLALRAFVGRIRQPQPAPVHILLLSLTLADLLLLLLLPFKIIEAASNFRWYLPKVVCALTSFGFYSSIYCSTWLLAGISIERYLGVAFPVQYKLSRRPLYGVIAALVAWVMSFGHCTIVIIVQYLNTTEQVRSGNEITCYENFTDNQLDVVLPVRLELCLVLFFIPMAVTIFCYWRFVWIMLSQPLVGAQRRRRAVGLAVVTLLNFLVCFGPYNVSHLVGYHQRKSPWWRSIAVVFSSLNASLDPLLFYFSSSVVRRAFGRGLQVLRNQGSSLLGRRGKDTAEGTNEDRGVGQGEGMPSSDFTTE
Procedure, shortened: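 pGloSensor-22F was transfected into cumate-inducible HEK293-hGPR43 cells, which were re-plated 24 h later for 16 h. Cells were equilibrated 2 h at 20°C in CO2-independent medium with 2% GloSensor cAMP reagent, then pre-read. Compound was added for 5 min, then 1 μM forskolin for 15 min, followed by a luminescence post-read. Signal is post/pre-read, normalised to 0.2% DMSO. Single-point acetate/propionate 10 mM, other agonists 10 μM. Triplicate.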

GPR43 and β-arrestin 2 = molecular target: T3, GPR43 and β-arrestin 2 (Homo sapiens, UniProt O15552); test: Nano-Glo live cell assay of interaction between GPR43 and β-arrestin 2; assay type: cell-based; settings: for change of potency / slope in β-arrestin-2 NanoBiT assay on addition of acetate: co-treatment with fixed concentrations of acetate
T3 sequence (O15552 1-330): T2 sequence (O15552 1-330)

human GPR43 [2] = molecular target: T2, human GPR43; test: Ca2+ flux assay in HEK293-hGPR43 cells; assay type: cell-based
Procedure, shortened: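 HEK293 cells with cumate-inducible human GPR43, kept in DMEM/10% FBS/GlutaMAX/Pen-Strep/2 μg/mL puromycin at 37°C, 5% CO2. Seeded overnight, then loaded 2 h with Calcium 6 dye plus 2.5 mM probenecid. Fluorescence read (ex 485/em 525 nm) every 2.1 s for 50 s. Cells serum-starved. Run in duplicate or triplicate; mean ± SEM.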

[3] = tested on: NF-κB activity induced by TNF-α in GPR43-expressing cells; test: NF-κB luciferase reporter assay in HEK293-hGPR43 cells; assay type: cell-based, human
Procedure, shortened: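 For the NF-κB reporter readout, HEK293-hGPR43 cells were transfected with an NF-κB-RE luciferase reporter (pGL4.32), incubated 24 h at 37°C, 5% CO2, and plated overnight. Compound pretreatment lasted 20 min, then 10 ng/mL human TNF-α was added for 6 h at 37°C. Luminescence was read 15 min after adding One-Glo reagent. Duplicate or triplicate.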

Solubility in DMSO = assay type: physicochemical; settings: at a concentration of 20 mM
DSS-induced colitis = DSS-induced colitis mouse model; assay type: in vivo, mouse (female C57BL/6); settings: 30 mg/kg p.o. daily, 2% DSS
Procedure, shortened: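 Female C57BL/6 mice, 5 weeks old, SPF, acclimated 1 week, given 2% DSS (36–50 kDa) in drinking water ad libitum, renewed every 3 days. Compound 30 mg/kg p.o. daily. Scored daily: weight loss 0–4, stool 0–3, hemoccult bleeding 0–3. DAI is their sum. Day 8: colon length measured. PFA-fixed paraffin swiss-rolls stained for MPO by IHC (ABC, hematoxylin). n=5 control, 10 others.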

[4] = Homo sapiens, 6 h, read-out: EC50 NF-κB

Row | SMILES | cAMP level in GPR41-expressing cells (GPR41; 10 mM) | cAMP level in GPR43-expressing cells (human GPR43 [1]; 10 mM) | cAMP level in GPR41-expressing cells (GPR41; 10 μM) | solubility in dimethyl sulfoxide (DMSO) (Solubility in DMSO) | pEC50 (GPR43 and β-arrestin 2) | agonist type in the β-arrestin assay (maximum efficacy vs acetate and PAAT) (GPR43 and β-arrestin 2) | change of potency / slope in β-arrestin-2 NanoBiT assay on addition of acetate (GPR43 and β-arrestin 2) | level of myeloperoxidase (MPO) staining in colon (DSS-induced colitis; day 8) | pEC50 (human GPR43 [2]) | pEC50 (human GPR43 [1]) | cAMP level in GPR43-expressing cells (human GPR43 [1]; 10 μM) | pEC50 [3, 4] | other results
1 | CCC(=O)O [propionate, reference compound] | decrease | decrease | – | – | – | – | – | – | – | – | – | – | –
2 | CC(=O)[O-].[Na+] [Acetate, sodium acetate, reference compound] | decrease | decrease | – | – | – | – | – | – | – | – | – | – | pEC50 (GPR43 and β-arrestin 2; read-out: EC50 β-Arrestin 2, GPR43-SmBit / LgBit-βarr2, 25 min): 2.84; pEC50 (human GPR43 [2]; read-out: EC50 Ca^2+, HEK293-hGPR43): 4.24; pEC50 (human GPR43 [1]; read-out: EC50 cAMP, HEK293-hGPR43, forskolin 1 μM): 3.52; pEC50 (human GPR43 [1]; read-out: EC50 in the cAMP assay, HEK293-hGPR43): 3.52; efficacy of inhibition of NF-κB luciferase reporter activity ([3]; 10 ng/mL TNF-α): half the efficacy; pEC50 ([3]; read-out: EC50 NF-κB, 10 ng/mL TNF-α, 6 h): 4.11
3 | CC1=C(C(=O)Nc2cc(Cl)ccc2Cl)C(c2ccco2)C2=C(CCCC2=O)N1 (stereo not shown) [AR420626] | – | – | exerted activity | – | – | – | – | – | – | – | – | – | –
4 | Cc1nc(N2CCCC(C)C2)c2[nH]c(N)c(S(=O)(=O)c3ccccc3)c2n1 (stereo not shown) [Compound 110, 2-methyl-4-(3-methylpiperidin-1-yl)-7-(phenylsulfonyl)-5H-pyrrolo[3,2-d]pyrimidine-6-amine] | – | – | no effects | completely soluble | 5.79 | partial agonists | stiffer slopes | reduced | 5.62 | 4.73 | significantly suppressed | 5.47 | colon length (DSS-induced colitis; day 8): significantly restored; daily activity index (DAI) (DSS-induced colitis; vs vehicle-treated mice): decrease; stool consistency score (DSS-induced colitis; vs vehicle-treated mice): decrease; potency in the cAMP assay (human GPR43 [1]; HEK293-hGPR43): micromolar potency; pEC50 ([3]; Homo sapiens, read-out: EC50 NF-κB luciferase reporter): 5.47
5 | Cc1nc(N2C[C@@H](C)O[C@@H](C)C2)c2[nH]c(N)c(S(=O)(=O)c3ccccc3F)c2n1 [Compound 187, 4-[(2R,6S)-2,6-dimethylmorpholin-4-yl]-7-(2-fluorobenzenesulfonyl)-2-methyl-5H-pyrrolo[3,2-d]pyrimidin-6-amine] | – | – | no effects | completely soluble | 7.74 | partial agonists | stiffer slopes | reduced | 7.72 | 7.80 | significantly suppressed | 7.72 | potency and efficacy in the calcium assay (human GPR43 [2]; HEK293-hGPR43): highest potency and efficacy
